Consider 23 compounds from ChEMBL document CHEMBL1138259, “Novel fluorinated derivatives of the broad-spectrum MMP inhibitors N-hydroxy-2(R)-[[(4-methoxyphenyl)sulfonyl](benzyl)- and (3-picolyl)-amino]-3-methyl-butanamide as potential tools for the molecular imaging of activated MMPs with PET” (J Med Chem, 2007).

The target of one data set is Collagenase 3 (Homo sapiens, UniProt P45452).
Data set [1] has as its target 72 kDa type IV collagenase (Homo sapiens, UniProt P08253). Put plainly: Inhibition of MMP2.
For the next data set, the target named is Neutrophil collagenase (Homo sapiens, UniProt P22894). In words: Inhibition of MMP8.
Data set [2] concerns the target Matrix metalloproteinase-9 (Homo sapiens, UniProt P14780). In words: Inhibition of MMP9.
Data set [3] can be described thus: Lipophilicity, log D of the compound. In kind it is physicochemical. The following applies: octanol/water. In a few lines:
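Shake-flask partition of ¹⁸F-radioligand between 1-octanol and 0.02 M phosphate buffer, pH 7.4. Both layers gamma-counted with decay back-correction. log D taken as log of cpm/mL octanol over cpm/mL buffer. Four repeats, reported as mean ± SD.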

Data set [4] in a line: Stability in C57BL/6 mouse plasma at 13 to 38 MBq.kg^-1 after 20 mins. In kind it is ADME, organism-based. The following applies: read-out: Stability. Summed up:
(§1)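 Adult C57BL/6 mice (male and female, 25-30 g) received an ¹⁸F-radiotracer bolus in the tail vein and were killed with i.v. pentobarbitone at 2.5 or 20 min. Blood was drawn by cardiac puncture and plasma separated. Plasma from 2-3 mice (2.5 min) or 4 mice (20 min) was pooled and deproteinized with ice-cold acetonitrile. Supernatant was spiked with unlabeled reference and run on radio-HPLC to give the fraction of intact tracer versus metabolites.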

Data set [5] is described as follows: Stability in C57BL/6 mouse plasma at 13 to 38 MBq.kg^-1 after 2.5 mins. The format is ADME, organism-based. The settings on record: read-out: Stability. In a few lines:
as §1

Each structure is given as a SMILES string.

Matrix metalloproteinase-9, sequence (P14780 whole entry): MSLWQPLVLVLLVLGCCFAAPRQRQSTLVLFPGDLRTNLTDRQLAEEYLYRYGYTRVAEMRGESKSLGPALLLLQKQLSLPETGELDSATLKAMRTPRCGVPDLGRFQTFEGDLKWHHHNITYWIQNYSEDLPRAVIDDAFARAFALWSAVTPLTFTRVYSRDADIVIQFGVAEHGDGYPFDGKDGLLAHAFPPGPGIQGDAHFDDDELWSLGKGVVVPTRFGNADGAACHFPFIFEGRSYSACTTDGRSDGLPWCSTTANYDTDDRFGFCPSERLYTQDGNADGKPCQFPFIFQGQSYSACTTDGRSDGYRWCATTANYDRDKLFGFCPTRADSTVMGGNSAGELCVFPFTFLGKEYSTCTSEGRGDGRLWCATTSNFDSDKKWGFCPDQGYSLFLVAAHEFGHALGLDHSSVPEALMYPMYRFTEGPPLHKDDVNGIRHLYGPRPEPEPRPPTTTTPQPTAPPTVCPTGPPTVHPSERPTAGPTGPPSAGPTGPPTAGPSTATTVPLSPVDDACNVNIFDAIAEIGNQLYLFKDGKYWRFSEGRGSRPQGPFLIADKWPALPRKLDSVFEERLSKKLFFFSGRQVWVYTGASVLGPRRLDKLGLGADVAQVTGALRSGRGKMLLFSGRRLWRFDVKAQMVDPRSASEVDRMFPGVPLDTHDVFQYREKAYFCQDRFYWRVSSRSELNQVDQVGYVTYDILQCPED
Neutrophil collagenase, sequence (P22894 whole entry): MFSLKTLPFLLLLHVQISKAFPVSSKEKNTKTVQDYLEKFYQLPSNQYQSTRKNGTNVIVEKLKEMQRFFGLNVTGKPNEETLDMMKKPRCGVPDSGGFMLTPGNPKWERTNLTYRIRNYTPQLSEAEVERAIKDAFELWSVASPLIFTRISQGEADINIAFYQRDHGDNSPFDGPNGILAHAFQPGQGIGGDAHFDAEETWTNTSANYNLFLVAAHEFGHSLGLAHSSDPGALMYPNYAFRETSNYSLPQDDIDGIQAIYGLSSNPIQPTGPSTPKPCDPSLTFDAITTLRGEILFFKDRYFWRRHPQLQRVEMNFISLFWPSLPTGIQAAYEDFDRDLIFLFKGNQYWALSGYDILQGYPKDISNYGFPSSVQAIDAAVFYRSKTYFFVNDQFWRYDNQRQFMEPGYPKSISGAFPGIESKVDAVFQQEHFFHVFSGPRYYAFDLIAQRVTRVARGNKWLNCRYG
72 kDa type IV collagenase, sequence (P08253 whole entry): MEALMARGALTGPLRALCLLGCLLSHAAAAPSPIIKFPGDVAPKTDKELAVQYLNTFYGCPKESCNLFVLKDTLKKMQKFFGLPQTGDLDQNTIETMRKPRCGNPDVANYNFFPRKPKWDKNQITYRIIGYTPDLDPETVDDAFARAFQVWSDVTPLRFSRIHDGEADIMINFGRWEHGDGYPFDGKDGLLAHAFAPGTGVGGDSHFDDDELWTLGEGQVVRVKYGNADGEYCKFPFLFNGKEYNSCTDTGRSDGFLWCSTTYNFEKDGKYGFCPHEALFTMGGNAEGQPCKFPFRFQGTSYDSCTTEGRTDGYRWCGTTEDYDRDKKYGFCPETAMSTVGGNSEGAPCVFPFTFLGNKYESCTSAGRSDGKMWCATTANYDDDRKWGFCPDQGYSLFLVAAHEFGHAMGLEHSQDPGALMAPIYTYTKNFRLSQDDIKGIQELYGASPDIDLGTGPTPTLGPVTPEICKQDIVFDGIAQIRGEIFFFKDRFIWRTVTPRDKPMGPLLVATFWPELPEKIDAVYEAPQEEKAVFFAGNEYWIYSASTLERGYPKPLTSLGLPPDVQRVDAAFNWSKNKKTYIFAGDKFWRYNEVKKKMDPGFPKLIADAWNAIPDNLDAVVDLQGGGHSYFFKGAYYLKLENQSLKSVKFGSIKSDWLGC

For the compound `CC(C)[C@H](C(=O)O)N(Cc1cccnc1)S(=O)(=O)c1ccc(F)cc1`, the IC50 (as a rule, the concentration that gives 50% inhibition) against Collagenase 3 is greater than 100000 nM; in data set [1] it was greater than 100000 nM; against Neutrophil collagenase, 71000 nM; in data set [2], greater than 100000 nM.

For the compound `CC(C)[C@H](C(=O)NO)N(Cc1cccnc1)S(=O)(=O)c1ccc(F)cc1`, the IC50 worked out at 527 nM against Collagenase 3, 120 nM in data set [1], 228 nM against Neutrophil collagenase and 414 nM in data set [2].

For the compound `COc1ccc(S(=O)(=O)N(Cc2ccc(Br)nc2)[C@@H](C(=O)NO)C(C)C)cc1`, the IC50 on Collagenase 3 stood at 24 nM; in data set [1], 2 nM; against Neutrophil collagenase, 20 nM; in data set [2], 23 nM.

Consider `CC(C)[C@H](C(=O)O)N(Cc1ccccc1)S(=O)(=O)c1ccc(OCCI)cc1`, for which the 50% inhibitory concentration (IC50) in data set [1] came to 207 nM; in data set [2], 1350 nM.

In the case of `CC(C)[C@H](C(=O)NO)N(Cc1cccnc1)S(=O)(=O)c1ccc(OCC[18F])cc1`, in data set [3], the logD (usually the decadic logarithm of the distribution of all forms, ionised or not, between an organic phase and buffer at a given pH) worked out at 1.34. The remaining at 20 min in data set [4] was 53%.

Consider `CC(C)[C@H](C(=O)NO)N(Cc1ccccc1)S(=O)(=O)c1ccc(N(C)C)cc1`, for which the half-maximal inhibitory concentration (IC50) came to 10 nM on Collagenase 3, 335 nM in data set [1], 105 nM on Neutrophil collagenase and 614 nM in data set [2].

For the compound `CC(C)[C@H](C(=O)NO)N(Cc1cccnc1)S(=O)(=O)c1ccc([N+](=O)[O-])cc1`, the IC50 came out at 10 nM on Collagenase 3, 756 nM in data set [1], 14 nM on Neutrophil collagenase and 5150 nM in data set [2].

With `COc1ccc(S(=O)(=O)N(Cc2cccnc2F)[C@@H](C(=O)O)C(C)C)cc1`, the IC50 was 41000 nM on Collagenase 3, 20000 nM in data set [1], 78000 nM at Neutrophil collagenase and 10000 nM in data set [2].

Turning to `CC(C)[C@H](C(=O)O)N(Cc1ccccc1)S(=O)(=O)c1ccc(N(C)C)cc1`, the IC50 turned out to be 14000 nM against Collagenase 3, 41000 nM in data set [1], 14000 nM against Neutrophil collagenase and 15000 nM in data set [2].

Regarding `COc1ccc(S(=O)(=O)N(Cc2ccc(F)nc2)[C@@H](C(=O)O)C(C)C)cc1`, the IC50 against Collagenase 3 came to 30000 nM; in data set [1], 35000 nM; against Neutrophil collagenase it was 22000 nM; in data set [2] it was 9820 nM.

Take `CC(C)[C@H](C(=O)O)N(Cc1ccccc1)S(=O)(=O)c1ccc(OCCF)cc1`: the IC50 against Collagenase 3 is greater than 100000 nM; in data set [1], 5590 nM; against Neutrophil collagenase, 2460 nM; in data set [2] it was 1300 nM.

Take `COc1ccc(S(=O)(=O)N(Cc2ccc(Br)nc2)[C@@H](C(=O)O)C(C)C)cc1`: the IC50 at Collagenase 3 is 3260 nM; in data set [1], 6120 nM; against Neutrophil collagenase, 6760 nM; in data set [2] it was 6930 nM.

Take `COc1ccc(S(=O)(=O)N(Cc2cccnc2Br)[C@@H](C(=O)O)C(C)C)cc1`: the IC50 was 34000 nM against Collagenase 3, 9110 nM in data set [1], 7480 nM against Neutrophil collagenase and 35000 nM in data set [2].

For `COc1ccc(S(=O)(=O)N(Cc2cccnc2F)[C@@H](C(=O)NO)C(C)C)cc1`, the IC50 was determined as 50 nM at Collagenase 3, 19 nM in data set [1], 18 nM against Neutrophil collagenase and 51 nM in data set [2].

With `CC(C)[C@H](C(=O)NO)N(Cc1ccccc1)S(=O)(=O)c1ccc(OCCI)cc1`, the IC50 is 10 nM at Collagenase 3, 22 nM in data set [1], 3 nM at Neutrophil collagenase and 69 nM in data set [2].

On to `CC(C)[C@H](C(=O)NO)N(Cc1ccccc1)S(=O)(=O)c1ccc(F)cc1`, for which the IC50 against Collagenase 3 amounted to 384 nM; in data set [1] it was 239 nM; against Neutrophil collagenase it was 12 nM; in data set [2], 281 nM.

For the compound `CC(C)[C@H](C(=O)NO)N(Cc1cccnc1)S(=O)(=O)c1ccc(N(C)C)cc1`, the IC50 against Collagenase 3 is 1340 nM; in data set [1] it was 992 nM; against Neutrophil collagenase it was 1200 nM; in data set [2], 1330 nM.

For `CC(C)[C@H](C(=O)NO)N(Cc1cccnc1)S(=O)(=O)c1ccc(OCCF)cc1`, the IC50 against Collagenase 3 was 0.8 nM; in data set [1], 3 nM; against Neutrophil collagenase, 2 nM; in data set [2], 7 nM.

In data set [3], `CC(C)[C@H](C(=O)NO)N(Cc1ccccc1)S(=O)(=O)c1ccc(OCC[18F])cc1` displayed a logD of 2.02. In data set [4], the remaining at 20 min is 37%. The remaining at 2.5 min in data set [5] stood at 86%.

On to `COc1ccc(S(=O)(=O)N(Cc2ccc(F)nc2)[C@@H](C(=O)NO)C(C)C)cc1`, for which the IC50 came out at 0.9 nM on Collagenase 3, 8 nM in data set [1], 0.9 nM against Neutrophil collagenase and 0.5 nM in data set [2].

Consider `COc1ccc(S(=O)(=O)N(Cc2cccnc2Br)[C@@H](C(=O)NO)C(C)C)cc1`, for which the IC50 came to 59 nM on Collagenase 3, 30 nM in data set [1], 75 nM against Neutrophil collagenase and 103 nM in data set [2].

Consider `CC(C)[C@H](C(=O)NO)N(Cc1ccccc1)S(=O)(=O)c1ccc(OCCF)cc1`, for which the IC50 against Collagenase 3 worked out at 11 nM; in data set [1] it was 4 nM; against Neutrophil collagenase, 2 nM; in data set [2], 50 nM.

Turning to `CC(C)[C@H](C(=O)O)N(Cc1ccccc1)S(=O)(=O)c1ccc(F)cc1`, the IC50 on Collagenase 3 worked out at 9140 nM; in data set [1], 4350 nM; at Neutrophil collagenase, 754 nM; in data set [2], 821 nM.
